Laboratory results taken from ChEMBL document CHEMBL1671816, “Design and synthesis of oxymatrine analogues overcoming drug resistance in hepatitis B virus through targeting host heat stress cognate 70” (J Med Chem, 2011).

Assays:
Hepatitis B virus [1] = assay: Antiviral activity against wild type HBV infected in human Huh7.5 cells assessed as reduction of viral replication at 0.16 ug/ml after 36 hrs; format: functional; settings: Huh-7, 36 h
Summary of the method: (§1)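 Huh7.5 cells (DMEM, 10% inactivated FBS, 1% pen-strep) plated at 2 × 10^5 per well, incubated overnight, then transiently transfected for 24 h with pcDNA3.1 carrying the full wild-type or lamivudine-resistant (rtL180M + rtM204V) HBV genome. After a PBS wash, treated in fresh medium for 36 h. Replicative-intermediate HBV DNA measured by real-time PCR. Run twice; mean and SD.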

Hepatitis B virus [2] = assay: Antiviral activity against lamivudine-resistant HBV infected in human Huh7.5 cells assessed as reduction of viral replication at 0.16 ug/ml after 36 hrs; format: functional; settings: Huh-7, 36 h
Summary of the method: (§2)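 Huh7.5 cells (2 × 10^5/well) were plated, incubated overnight, then transiently transfected for 24 h with pcDNA3.1 carrying wild-type or lamivudine-resistant HBV (rtL180M + rtM204V). After a PBS wash they got fresh medium with drug (0.16 μg/mL for line 6, 37 μg/mL for line 7) for 36 h. HBV DNA replicative intermediate was measured by real-time PCR; experiment run twice, mean and SD.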

HepG2 2.2.15 = assay: Inhibition of Hsc70 mRNA expression in human HepG2(2.2.15) cells at 100 ug/ml after 24 hrs by RT-PCR analysis; format: functional; settings: HepG2 2.2.15, 24 h
Summary of the method: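 HepG2.2.15 cells seeded at 5 × 10^4 per well in Opti-MEM with 10% FBS, grown for one day, then exposed to compound at 100 μg/mL for 24 h. Total RNA isolated with TRIZOL. Hsc70 mRNA measured by real-time RT-PCR with GAPDH as the reference gene.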

[3] = Cytotoxicity against human HepG2(2.2.15) cells after 9 days; format: cell-based; settings: read-out: TC50
Summary of the method: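 Cytotoxicity in HepG2.2.15 cells cultured for 9 days at 37 °C, seeded at 2 × 10^4 per well. TC50 is the concentration killing 50% of cells relative to untreated controls.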

[4] = system: Hepatitis B virus (human); assay: Antiviral activity against HBV in human HepG2(2.2.15) cells assessed as reduction of viral DNA level after 9 days by RT-PCR analysis; settings: HepG2 2.2.15, 216 h
Hepatitis B virus [5] = assay: Antiviral activity against wild type HBV infected in human Huh7.5 cells assessed as reduction of viral replication at 37 ug/ml after 36 hrs; format: functional; settings: Huh-7, 36 h, read-out: INH; summary of the method: as §1
Hepatitis B virus [6] = assay: Antiviral activity against lamivudine-resistant HBV infected in human Huh7.5 cells assessed as reduction of viral replication at 37 ug/ml after 36 hrs; format: functional; settings: Huh-7, 36 h, read-out: INH; summary of the method: as §2
Mus musculus [7] = assay: Acute toxicity in ICR mouse assessed as mortality at up to 750 mg/kg, po after 7 days; format: organism-based; set-up: dose 750 mg/kg, route oral; settings: in vivo, 168 h
Summary of the method: (§3)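 Male and female ICR mice (22.0 ± 1.0 g), 10 per group (5 male, 5 female), given a single oral dose of 0 (1% polysorbate-80 in saline), 250, 500 or 750 mg/kg. Survival and body weight were monitored for 7 days. Blood was then drawn for AST, ALT, BUN and CRE as liver and kidney function markers.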

[8] = Acute toxicity in po dosed ICR mouse assessed as mortality after 7 days; format: organism-based; settings: in vivo; summary of the method: as §3
Mus musculus [9] = assay: Acute toxicity in ICR mouse assessed as change in body weight at up to 750 mg/kg, po after 7 days; format: organism-based; set-up: dose 750 mg/kg, route oral; settings: in vivo, 168 h; summary of the method: as §3
Mus musculus [10] = assay: Acute toxicity in ICR mouse assessed as liver function at up to 750 mg/kg, po after 7 days; format: organism-based; set-up: dose 750 mg/kg, route oral; settings: in vivo, 168 h; summary of the method: as §3
Mus musculus [11] = assay: Acute toxicity in ICR mouse assessed as kidney function at up to 750 mg/kg, po after 7 days; format: organism-based; set-up: dose 750 mg/kg, route oral; settings: in vivo, 168 h; summary of the method: as §3

IC50 [4] [µM]	SMILES	inhibition at 100 µg/mL (HepG2 2.2.15) [%]	CC50 at 216 h [3] [µM]	also measured
14	Cl.O=C(CCl)OC1C[C@@H]2[C@H]3CCCN4CCC[C@@H](CN2C(=O)C1O)[C@@H]34 (stereo not given in full)	88.2	1100	–
106	O=C(O)P(=O)(O)O [FOSCARNET]	–	> 1000	–
121	COC1CC(=O)N2C[C@@H]3CCCN4CCC[C@@H]([C@H]34)[C@H]2C1 (stereo not given in full)	48.6	1110	–
346	CC(=O)OC1C[C@@H]2[C@H]3CCCN4CCC[C@@H](CN2C(=O)C1O)[C@@H]34.Cl (stereo not given in full)	37.1	> 1000	–
16.3	O=C(OC1CC(=O)N2C[C@@H]3CCCN4CCC[C@@H]([C@H]34)[C@H]2C1)c1ccccc1 (stereo not given in full)	51	236	–
14.4	O=C1CC(OCc2ccccc2)C[C@@H]2[C@H]3CCCN4CCC[C@@H](CN12)[C@@H]34 (stereo not given in full)	24.7	136	–
2.76	O=C1C(OCc2ccccc2)C(OCc2ccccc2)C[C@@H]2[C@H]3CCCN4CCC[C@@H](CN12)[C@@H]34 (stereo not given in full)	45.4	37	–
168	CNC1CC(=O)N2C[C@@H]3CCCN4CCC[C@@H]([C@H]34)[C@H]2C1 (stereo not given in full)	40.1	> 1000	–
592	CC(Cl)C(=O)OC1C[C@@H]2[C@H]3CCCN4CCC[C@@H](CN2C(=O)C1O)[C@@H]34.Cl (stereo not given in full)	48.6	> 1000	–
54.5	O=C1CC(C[N+](=O)[O-])C[C@@H]2[C@H]3CCCN4CCC[C@@H](CN12)[C@@H]34 (stereo not given in full)	35.8	> 1000	–
23.9	CCOC(=O)OC1C[C@@H]2[C@H]3CCCN4CCC[C@@H](CN2C(=O)C1O)[C@@H]34 (stereo not given in full)	54.8	1000	–
47.1	O=C1C(O)C(O)C[C@@H]2[C@H]3CCCN4CCC[C@@H](CN12)[C@@H]34 (stereo not given in full) [13,14-DIHYDROXYMATRINE]	38.9	> 1000	–
42.6	Cl.O=C(OC1C[C@@H]2[C@H]3CCCN4CCC[C@@H](CN2C(=O)C1O)[C@@H]34)c1ccccc1 (stereo not given in full)	34.5	136	–

Further lines, the molecule ahead of its results:

SMILES	IC50 [4] [µM]	inhibition at 100 µg/mL (HepG2 2.2.15) [%]	CC50 at 216 h [3] [µM]	also measured
Nc1ccn([C@@H]2CS[C@H](CO)O2)c(=O)n1 [LAMIVUDINE]	–	–	–	inhibition at 0.16 µg/mL (Hepatitis B virus [1]): 64%; inhibition at 0.16 µg/mL (Hepatitis B virus [2]): 28%
O=C1C=CC[C@@H]2[C@H]3CCCN4CCC[C@@H](CN12)[C@@H]34 [SOPHOCARPINE]	–	21.6	–	–
O=C1CCC[C@@H]2[C@H]3CCCN4CCC[C@@H](CN12)[C@@H]34 [MATRINE]	–	52.4	–	–
CCOC(=O)OC1C[C@@H]2[C@H]3CCCN4CCC[C@@H](CN2C(=O)C1OC(=O)OCC)[C@@H]34 (stereo not given in full)	–	< 10	–	–
O=C(OC1C[C@@H]2[C@H]3CCCN4CCC[C@@H](CN2C(=O)C1OC(=O)c1ccc(F)c([N+](=O)[O-])c1)[C@@H]34)c1ccc(F)c([N+](=O)[O-])c1 (stereo not given in full)	–	30.8	–	–
COC1C[C@@H]2[C@H]3CCCN4CCC[C@@H](CN2C(=O)C1OC)[C@@H]34 (stereo not given in full)	–	39.3	–	–
O=C1C=CC[C@@H]2[C@H]3CCC[N+]4([O-])CCC[C@@H](CN12)[C@@H]34 (stereo not given in full) [OXYSOPHOCARPINE]	–	15.3	–	–
O=C(OC1C[C@@H]2[C@H]3CCCN4CCC[C@@H](CN2C(=O)C1O)[C@@H]34)c1ccc(F)c([N+](=O)[O-])c1 (stereo not given in full)	–	43.4	–	–
O=C1CC(O)C[C@@H]2[C@H]3CCCN4CCC[C@@H](CN12)[C@@H]34 (stereo not given in full) [13-HYDROXYMATRINE]	–	50.4	–	–
CCOC1CC(=O)N2C[C@@H]3CCCN4CCC[C@@H]([C@H]34)[C@H]2C1 (stereo not given in full)	9.55	74.1	481	inhibition at 37 µg/mL (Hepatitis B virus [5]): 32%; inhibition at 37 µg/mL (Hepatitis B virus [6]): 35%; Activity (Mus musculus [7]): Non-toxic; LD50 at 168 h [8]: > 750 mg/kg; Activity (Mus musculus [9]): Non-toxic; Activity (Mus musculus [10]): Non-toxic; Activity (Mus musculus [11]): Non-toxic
COC1=CC[C@@H]2[C@H]3CCCN4CCC[C@@H](CN2C1=O)[C@@H]34	–	39.7	–	–
O=C1CCC[C@@H]2[C@H]3CCC[N+]4([O-])CCC[C@@H](CN12)[C@@H]34 (stereo not given in full) [OXYMATRINE]	–	55	–	–
